Data as given in ChEMBL document CHEMBL4715736, “Identification of anticancer agents based on the thieno[2,3-b]pyridine and 1H-pyrazole molecular scaffolds” (2016).

Tested on: OVCAR-4
Experiment: Growth inhibition of human OVCAR-4 cells assessed as cell growth at 10 uM incubated for 48 hrs by sulforhodamine B assay relative to control
Type: functional
Conditions: read-out: Activity
Method in brief: (§1)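 Run by the NCI Developmental Therapeutics Program as part of its 60-line human tumour panel. Each compound tested at a single 10 µM dose. Growth expressed as % relative to untreated control cells (100%).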

SMILES	growth at 10 µM
Cc1cc(C)c(NC(=O)c2sc3nc4c(cc3c2N)CN(Cc2ccccc2)CC4)c(C)c1	44%

Tested on: SW-620
Experiment: Growth inhibition of human SW-620 cells assessed as cell growth at 10 uM incubated for 48 hrs by sulforhodamine B assay relative to control
Type: functional
Conditions: read-out: Activity
Method in brief: as §1

SMILES	growth at 10 µM
Cc1cc(C)c(NC(=O)c2sc3nc4c(cc3c2N)CN(Cc2ccccc2)CC4)c(C)c1	13%

Tested on: MCF7
Experiment: Growth inhibition of human MCF7 cells assessed as cell growth at 10 uM incubated for 48 hrs by sulforhodamine B assay relative to control
Type: functional
Conditions: read-out: Activity
Method in brief: (§2)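 Submitted to the NCI Developmental Therapeutics Program for the NCI60 human tumour cell line panel. First screen at a single 10 µM concentration. Read-out is growth relative to untreated control cells set at 100%.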

SMILES	growth at 10 µM
Cc1cc(C)c(NC(=O)c2sc3nc4c(cc3c2N)CN(Cc2ccccc2)CC4)c(C)c1	8%

Tested on: CAKI-1
Experiment: Growth inhibition of human CAKI-1 cells assessed as cell growth at 10 uM incubated for 48 hrs by sulforhodamine B assay relative to control
Type: functional
Conditions: read-out: Activity
Method in brief: (§3)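 NCI Developmental Therapeutics Program NCI60 panel. Compounds that were active in the 10 µM one-dose screen went on to dose–response testing. Growth at each concentration is expressed relative to untreated control (100%). GI50 (concentration giving 50% of maximal inhibition of proliferation) and TGI (concentration giving total growth inhibition) were derived from the curves.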

SMILES	growth at 10 µM
Cc1cc(C)c(NC(=O)c2sc3nc4c(cc3c2N)CN(Cc2ccccc2)CC4)c(C)c1	18%

Tested on: SNB-19
Experiment: Growth inhibition of human SNB-19 cells assessed as cell growth at 10 uM incubated for 48 hrs by sulforhodamine B assay relative to control
Type: functional
Conditions: read-out: Activity
Method in brief: as §1

SMILES	growth at 10 µM
Cc1cc(C)c(NC(=O)c2sc3nc4c(cc3c2N)CN(Cc2ccccc2)CC4)c(C)c1	44%

Tested on: SNB-19
Experiment: Growth inhibition of human SNB-19 cells assessed as cell growth at 100 uM incubated for 48 hrs by sulforhodamine B assay relative to control
Type: functional
Conditions: read-out: Activity

SMILES	growth at 100 µM
Cc1cc(C)c(NC(=O)c2sc3nc4c(cc3c2N)CN(Cc2ccccc2)CC4)c(C)c1	25%

Tested on: SF-295
Experiment: Growth inhibition of human SF-295 cells assessed as cell growth at 0.01 uM incubated for 48 hrs by sulforhodamine B assay relative to control
Type: functional
Conditions: read-out: Activity

SMILES	growth at 0.01 µM
Cc1cc(C)c(NC(=O)c2sc3nc4c(cc3c2N)CN(Cc2ccccc2)CC4)c(C)c1	86%

Tested on: SK-OV-3
Experiment: Growth inhibition of human SK-OV-3 cells assessed as cell growth at 10 uM incubated for 48 hrs by sulforhodamine B assay relative to control
Type: functional
Conditions: read-out: Activity
Method in brief: as §1

SMILES	growth at 10 µM
Cc1cc(C)c(NC(=O)c2sc3nc4c(cc3c2N)CN(Cc2ccccc2)CC4)c(C)c1	36%

Tested on: 786-0
Experiment: Growth inhibition of human 786-0 cells assessed as cell growth at 10 uM incubated for 48 hrs by sulforhodamine B assay relative to control
Type: functional
Conditions: read-out: Activity
Method in brief: as §3

SMILES	growth at 10 µM
Cc1cc(C)c(NC(=O)c2sc3nc4c(cc3c2N)CN(Cc2ccccc2)CC4)c(C)c1	23%

Tested on: RPMI-8226
Experiment: Growth inhibition of human RPMI-8226 cells assessed as cell growth at 10 uM incubated for 48 hrs by sulforhodamine B assay relative to control
Type: functional
Conditions: read-out: Activity
Method in brief: as §1

SMILES	growth at 10 µM
Cc1cc(C)c(NC(=O)c2sc3nc4c(cc3c2N)CN(Cc2ccccc2)CC4)c(C)c1	13%

Tested on: SK-MEL-2
Experiment: Growth inhibition of human SK-MEL-2 cells assessed as cell growth at 10 uM incubated for 48 hrs by sulforhodamine B assay relative to control
Type: functional
Conditions: read-out: Activity
Method in brief: as §1

SMILES	growth at 10 µM
Cc1cc(C)c(NC(=O)c2sc3nc4c(cc3c2N)CN(Cc2ccccc2)CC4)c(C)c1	34%

Tested on: KM12
Experiment: Growth inhibition of human KM12 cells assessed as cell growth at 1 uM incubated for 48 hrs by sulforhodamine B assay relative to control
Type: functional
Conditions: read-out: Activity

SMILES	growth at 1 µM
Cc1cc(C)c(NC(=O)c2sc3nc4c(cc3c2N)CN(Cc2ccccc2)CC4)c(C)c1	87%

Tested on: HT-29
Experiment: Growth inhibition of human HT-29 cells assessed as cell growth at 10 uM incubated for 48 hrs by sulforhodamine B assay relative to control
Type: functional
Conditions: read-out: Activity
Method in brief: as §2

SMILES	growth at 10 µM
Cc1cc(C)c(NC(=O)c2sc3nc4c(cc3c2N)CN(Cc2ccccc2)CC4)c(C)c1	3%

Tested on: LOX IMVI
Experiment: Growth inhibition of human LOX IMVI cells assessed as cell growth at 10 uM incubated for 48 hrs by sulforhodamine B assay relative to control
Type: functional
Conditions: read-out: Activity
Method in brief: as §2

SMILES	growth at 10 µM
Cc1cc(C)c(NC(=O)c2sc3nc4c(cc3c2N)CN(Cc2ccccc2)CC4)c(C)c1	29%

Tested on: MDA-MB-231
Experiment: Growth inhibition of human MDA-MB-231 cells assessed as cell growth at 10 uM incubated for 48 hrs by sulforhodamine B assay relative to control
Type: functional
Conditions: read-out: Activity
Method in brief: as §2

SMILES	growth at 10 µM
Cc1cc(C)c(NC(=O)c2sc3nc4c(cc3c2N)CN(Cc2ccccc2)CC4)c(C)c1	38%

Tested on: T47D
Experiment: Growth inhibition of human T47D cells assessed as cell growth at 10 uM incubated for 48 hrs by sulforhodamine B assay relative to control
Type: functional
Conditions: read-out: Activity
Method in brief: as §1

SMILES	growth at 10 µM
Cc1cc(C)c(NC(=O)c2sc3nc4c(cc3c2N)CN(Cc2ccccc2)CC4)c(C)c1	12%

Tested on: HCC 2998
Experiment: Growth inhibition of human HCC 2998 cells assessed as cell growth at 10 uM incubated for 48 hrs by sulforhodamine B assay relative to control
Type: functional
Conditions: read-out: Activity
Method in brief: as §3

SMILES	growth at 10 µM
Cc1cc(C)c(NC(=O)c2sc3nc4c(cc3c2N)CN(Cc2ccccc2)CC4)c(C)c1	30%
